High-throughput results (PubChem BioAssay)
TNAP inh no acc – human TNAP enzyme inhibitors, primary screen, biochemical, luminescent, no phosphate acceptor, uHTS; Alkaline phosphatase, tissue-nonspecific isozyme (Homo sapiens), P05186; purified TNAP, CDP-star luminescence, 30 min; inhibition, % at 20 µM; 0.26% of 200,000 active;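 active = tissue-nonspecific alkaline phosphatase inhibition above about 50% at 20 µM in the single-dose screen, limit read from the data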;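 note: 0% = DMSO negative control and 100% = EDTA positive control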
Ins promoter up – insulin promoter activators in MIN6 cells, imaging, high-content screening, mouse beta cells | MIN6 insulin promoter-GFP reporter; hits give high values | z-score at 5 µM | 0.3% of 190,000 active;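 active = z-score above 3 at 5 µM with at least 500 cells counted in the well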
TNAP act hiacc – TNAP activators at high phosphate acceptor level, primary screen, biochemical, luminescence, uHTS; Alkaline phosphatase, tissue-nonspecific isozyme (Homo sapiens), P05186; purified TNAP, CDP-star luminescence, 1 M DEA, 30 min; hits give high values; 0 = EDTA background, 1 = DMSO-only activity; activation factor at 20 µM; 200,000 tested, under 10 active; AID 1136, 2008;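 active = activation factor at least 2 at 20 µM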
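Measured by: Luminescent substrate turnover signal | Test system: Human TNAP | Input: TNAP 1/800 final | Dosing: 20 µM single point | Schedule: 30 min, room temperature | Controls: EDTA wells as negative control, DMSO wells as positive control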
NCF1 inh – p47phox/p22phox peptide binding inhibitors, primary screen, biochemical, uHTS, NADPH oxidase regulatory subunit. Neutrophil cytosol factor 1 (Homo sapiens), P14598. fluorescence polarization, 2 h. inhibition, % at 24.7 µM. 0.53% of 220,000 active. AID 1274, 2008;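 active = inhibition above about 30%, limit read from the data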;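 note: 0% = p47phox with labelled peptide and 100% = labelled peptide alone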
Target sequence (P14598 whole entry, looked up): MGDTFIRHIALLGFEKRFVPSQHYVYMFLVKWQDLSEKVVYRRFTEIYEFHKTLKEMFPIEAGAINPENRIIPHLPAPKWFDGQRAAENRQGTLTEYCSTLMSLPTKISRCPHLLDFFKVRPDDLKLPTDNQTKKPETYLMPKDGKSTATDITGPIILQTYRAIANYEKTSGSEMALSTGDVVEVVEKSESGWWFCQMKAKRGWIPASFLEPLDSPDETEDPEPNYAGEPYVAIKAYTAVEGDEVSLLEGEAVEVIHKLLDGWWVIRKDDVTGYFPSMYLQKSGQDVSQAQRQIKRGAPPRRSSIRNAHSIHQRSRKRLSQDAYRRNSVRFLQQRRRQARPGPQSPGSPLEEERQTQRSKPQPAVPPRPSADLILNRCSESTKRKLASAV
Autophagy HCS – autophagy modulators in MEF cells, primary screen, imaging, high-content, MEF GFP-LC3 | calls only at 10 µM (by protocol) | 0.98% of 190,000 active | MEF GFP-LC3 puncta imaging; test concentration mostly 10 µM;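 active = percentage of spot-positive cells more than 3 SD above its plate mean, without a fluorescence outlier flag or 80% toxicity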;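 note: spot-positive cell cutoff set from DMSO-treated cells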
TNAP inh hiacc – human TNAP enzyme inhibitors, primary screen, biochemical, luminescent, high phosphate acceptor level, uHTS; AID 1135, 2008; inhibition, % at 20 µM; purified TNAP, CDP-star luminescence, 1 M DEA; 0.03% of 200,000 active;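 active = over 50% inhibition of tissue-nonspecific alkaline phosphatase at 20 µM in the single-dose screen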;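 note: plate controls were DMSO wells for no effect and EDTA-quenched wells as full inhibition for full effect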
An asterisk follows results filed as active; i = inactive; / = no result shown; + = active, no number. The list is not random: actives were taken first. Their share in the collection is about 1.8%.

SMILES	TNAP inh no acc	Ins promoter up	TNAP act hiacc	NCF1 inh	Autophagy HCS	TNAP inh hiacc
CC(=O)C(=Cc1cn(-c2ccccc2)nc1-c1ccccc1)C(C)=O	-12	3.2*	1	-6	i	-2
CC1(C)CC(=O)C2=C(C1)OC(N)=C(C#N)C2c1cn(-c2ccccc2)nc1-c1ccc(F)cc1 (stereo unspecified)	-8	-0.4	1	-11	+	0
COc1ccc(-c2ccnc3c(C(=O)O)cnn23)cc1	-10	0.12	1	-3	i	0
COc1cc(-c2nnc3n2N=C(c2ccccc2)CS3)cc(OC)c1OC	9	-1.1	1	-9	+	-1
c1cncc(C2OCC3(CO2)COC(c2cccnc2)OC3)c1 (stereo unspecified)	-10	/	1	5	i	0
O=C(O)c1cc(-c2ccco2)[nH]n1	51*	/	0.9	-7	i	5
O=C(CS(=O)(=O)c1c[nH]c2ccccc12)N1CCc2ccccc21	31	0.11	0.9	-3	i	15
Cc1nc(SC2CC(=O)N(c3ccccc3)C2=O)n[nH]1 (stereo unspecified)	-12	0.18	1	-7	+	-2
CC(C)n1cc(/C=C2/NC(=O)N(c3cccc(Cl)c3)C2=O)c2ccccc21	-2	0.07	1	-15	+	-4
Cc1cccc(C)c1NC(=O)COC(=O)c1cccnc1	-9	0.69	1	-13	+	-1
O=[N+]([O-])c1ccc(/C=C/C2=NN(c3ccccc3)C(c3ccco3)C2)o1 (stereo unspecified)	0	/	0.8	-73	+	23
CC(C)n1cc(/C=N/NC(=O)COc2cccc3cccnc23)c2ccccc21	15	-0.4	1	46*	i	3
CCc1cc2c(=O)nc3n(c2s1)Cc1ccccc1/C3=C(/O)c1ccccc1Cl	-5	/	1	74*	i	1
CC(=O)c1c(C)[nH]c(C(=O)Nc2ccc(C)c(C)c2)c1C	-24	-0.65	1	9	i	-3
Cc1c(NC(=O)c2ccc(S(=O)(=O)N3CCOCC3)cc2)c(=O)n(-c2ccccc2)n1C	/	-0.35	/	-7	/	/
CCC(=O)n1nc(-c2cccnc2)nc1NCc1cccs1	69*	1.8	1	-19	i	4
c1ccc(-c2cn(-c3ccccc3)c3ncnc(N4CCCCC4)c23)cc1	-3	-1.9	1	-3	i	-3
CCOc1ccc(CCNC(=O)CN2C(=O)NC(CCSC)C2=O)cc1OCC (stereo unspecified)	1	-0.02	1	-4	i	2
O=P(O)(O)c1ccccc1OCCOCCOc1ccccc1P(=O)(O)O	72*	1.2	1	-2	i	3
CC(=O)OCCNc1cc(N2CCN(C)CC2)c2noc3c2c1C(=O)c1ccccc1-3	4	1.8	0.9	62*	i	7
Cc1c(Cl)cccc1NC(=S)N1CCc2ccccc2C1	-15	0.64	1	-5	i	-2
COc1ccc(NC(=S)NNc2ccc([N+](=O)[O-])cc2S(=O)(=O)Nc2ccc(C)cc2C)cc1	13	/	0.6	-14	i	37
CCOC(=O)Cc1csc(NC(=O)C(CC(C)C)NC(=O)C2CCCCC2)n1 (stereo unspecified)	-13	0.11	1.1	2	i	-5
CCOC(=O)c1cccc2c(=O)c(C(=O)c3ccc(Cl)cc3)c(C(=O)OC)[nH]c12	-22	0.14	1	-8	i	-3
S=C(Nc1cccc(Cl)c1Cl)Nn1cnnc1	-25	0.01	1	1	i	2
SMILES	TNAP inh no acc	Ins promoter up	TNAP act hiacc	NCF1 inh	Autophagy HCS	TNAP inh hiacc
CCOC(=O)c1c2n(c3ccc(OC(C)=O)cc13)CCC2	-15	0.84	1.1	38*	i	-7
COc1ccc(CN(C)CC(=O)Nc2ccc(Cl)cc2C(F)(F)F)c(OC)c1	-10	-1.4	1.1	-3	i	-5
COc1ccc(C)c2sc(=NC(=O)c3ccccc3)n(C)c12	-9	-1.2	1	45*	i	2
O=C(Nc1ccc(CN2CCCCC2)cc1)c1sc2ccccc2c1Cl	/	-1.1	/	-4	/	/
C/C(=N\N1CCN(C)CC1)c1ccc(OC(F)F)cc1	-13	0.05	1.1	-4	+	-5
CCOC(=O)C1=C(O)C(=O)N(c2ccc(S(N)(=O)=O)cc2)C1c1ccc(Br)cc1 (stereo unspecified)	/	0.35	/	-32	/	/
CC1(C)CC(=O)C(N=Nc2cccnc2)=C(O)C1	/	0.17	/	-9	/	/
CCCC(=O)n1nc(-c2ccc(Cl)cc2)nc1SC	53*	/	1	-19	i	2
CC(C)n1cc(/C=C2\NC(=O)N(c3cccc(Cl)c3)C2=O)c2ccccc21	23	/	1	-25	+	3
NC(=O)c1cnn(-c2ccc3ccccc3c2)c1N	-10	-0.94	1.1	2	i	-6
CC(=O)n1nc(-c2cccnc2)nc1NCc1cccs1	57*	/	1.1	3	i	-6
Cc1cccc(NC(=O)c2cc(-c3ccc(C)s3)nc3ccccc23)n1	-8	0.55	1.1	-32	+	-6
CCOC(=O)c1c(-c2ccccc2)csc1NC(=O)CSc1ccccc1	-11	0.03	1.1	-3	i	-5
CNC(=O)/C(C#N)=C/c1ccc(-c2ccccc2[N+](=O)[O-])o1	4	-0.08	0.9	-8	i	6
CC(C)N(Cc1ccccc1)C(=O)CCc1ccccc1	-8	0.18	1.1	-7	i	-5
COc1ccc(/C=C2/SC(=O)NC2=O)cc1	-16	-0.19	1.1	-3	i	-7
CCN1CCN(c2oc(/C=C/c3ccccc3)nc2C#N)CC1	/	/	/	-10	/	/
CSCc1ccc(C(=O)Nc2ccc(C(N)=O)cc2)cc1	-29	-0.06	1.1	-11	i	-5
Cc1c(Nc2nc3ccccc3nc2NS(=O)(=O)c2ccccc2)c(=O)n(-c2ccccc2)n1C	-8	0.55	1	0	+	-4
CCn1c(C)cc(/C=C2/NC(=O)N(CC(=O)Nc3cccc(C)c3)C2=O)c1C	-14	-0.08	1	59*	i	0
